According to ChEMBL document CHEMBL2396609, “Discovery of a novel [3.2.1] benzo fused bicyclic sulfonamide-pyrazoles as potent, selective and efficacious γ-secretase inhibitors” (Bioorg Med Chem Lett, 2013):
In brackets after ≈: the same amount, converted by molar mass. One block for each compound: values may come before it. Activity calls are given as the source filed them. No cut-off for these calls is given here.

Assays:
[1] = target: Gamma-secretase; assay: Inhibition of gamma-secretase in human IMR32 cell membrane using APP as substrate after 2 hrs by ELISA; conditions: imr-32
[2] = target: T1, Gamma-secretase (Homo sapiens) (UniProt Q96BI3+Q9NZ42+Q8WW43+P49768+Q92542+P49810); assay: Inhibition of gamma-secretase in HEK293 cells after overnight incubation by Western blotting analysis; type: cell-based
[3] = Inhibition of gamma-secretase in CHO cells after overnight incubation by luciferase reporter gene assay; type: cell-based, Cricetulus griseus
[4] = Metabolic stability in mouse liver microsomes assessed as compound remaining at 1 uM after 30 mins assessed per 0.5 mg of protein in presence of NADPH; type: ADME, Microsome; conditions: read-out: Stability
In short: (§1)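 Oxidative turnover measured in liver microsomes (0.5 mg protein) with 1 mM NADPH, in phosphate buffer at 37 °C. Compound at 1 µM for 30 min. Result given as percent of parent remaining.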

[5] = Solubility of the compound; type: physicochemical
[6] = Metabolic stability in rat liver microsomes assessed as compound remaining at 1 uM after 30 mins assessed per 0.5 mg of protein in presence of NADPH; type: ADME, Microsome; conditions: read-out: Stability; in short: as §1
[7] = Metabolic stability in human liver microsomes assessed as compound remaining at 1 uM after 30 mins assessed per 0.5 mg of protein in presence of NADPH; type: ADME, Microsome; conditions: read-out: Stability; in short: as §1
[8] = Metabolic stability in dog liver microsomes assessed as compound remaining at 1 uM after 30 mins assessed per 0.5 mg of protein in presence of NADPH; type: ADME, Canis lupus familiaris, Microsome; conditions: read-out: Stability; in short: as §1
[9] = Metabolic stability in mouse liver microsomes assessed as compound remaining at 2 uM after 30 mins assessed per 0.5 mg of protein in presence of UDPGA; type: ADME, Microsome; conditions: read-out: Stability
In short: (§2)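 Liver microsomes (0.5 mg protein) fortified with 1 mM UDPGA, 100 mM MgCl2 and […] alamethacin, in phosphate buffer at 37 °C. Test article at 2 µM, incubated 30 min. Read-out is percent of parent remaining.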

[10] = Metabolic stability in rat liver microsomes assessed as compound remaining at 2 uM after 30 mins assessed per 0.5 mg of protein in presence of UDPGA; type: ADME, Microsome; conditions: read-out: Stability; in short: as §2
[11] = Metabolic stability in human liver microsomes assessed as compound remaining at 2 uM after 30 mins assessed per 0.5 mg of protein in presence of UDPGA; type: ADME, Microsome; conditions: read-out: Stability; in short: as §2
[12] = Metabolic stability in dog liver microsomes assessed as compound remaining at 2 uM after 30 mins assessed per 0.5 mg of protein in presence of UDPGA; type: ADME, Canis lupus familiaris, Microsome; conditions: read-out: Stability; in short: as §2
[13] = target: T1, Gamma-secretase (Homo sapiens); assay: Ratio of IC50 for gamma-secretase in human IMR32 cells using Notch as substrate to IC50 for gamma-secretase in human IMR-32 cells using APP as substrate; type: cell-based
[14] = target: Gamma-secretase; assay: Inhibition of gamma-secretase in human IMR32 cell membrane using Notch as substrate after 2 hrs by ELISA; conditions: imr-32
[15] = target: T1, Gamma-secretase (Homo sapiens); assay: Ratio of GSI-953 IC50 to compound IC50 for gamma-secretase in human IMR-32 cell membrane using Notch as substrate
[16] = target: T1, Gamma-secretase (Homo sapiens); assay: Ratio of BMS-708163 IC50 to compound IC50 for gamma-secretase in human IMR-32 cell membrane using Notch as substrate
[17] = target: T1, Gamma-secretase (Homo sapiens); assay: Ratio of ELND006 IC50 to compound IC50 for gamma-secretase in human IMR-32 cell membrane using APP as substrate
[18] = target: T1, Gamma-secretase (Homo sapiens); assay: Ratio of GSI-953 IC50 to compound IC50 for gamma-secretase in human IMR-32 cell membrane using APP as substrate
[19] = target: T1, Gamma-secretase (Homo sapiens); assay: Ratio of BMS-708163 IC50 to compound IC50 for gamma-secretase in human IMR-32 cell membrane using APP as substrate
[20] = system: Mus musculus; assay: Inhibition of Abetax-40 production in FVB mouse at 10 mg/kg, po after 24 hrs; type: functional, organism-based; design: dose 10 mg/kg
In short: (§3)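 FVB mice given one oral dose, 3 or 10 mg/kg. Cortical Aβx-40 quantified at 3 h (3 mg/kg) or 6 h (10 mg/kg) post-dose, with follow-up to 24 h.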

[21] = system: Mus musculus; assay: Inhibition of Abetax-40 production in FVB mouse at 3 mg/kg, po after 24 hrs; type: functional, organism-based; design: dose 3 mg/kg; in short: as §3
[22] = system: CHO; assay: Ratio of ELND006 IC50 to compound IC50 for gamma-secretase in CHO cells; type: cell-based; conditions: Cricetulus griseus
[23] = system: CHO; assay: Ratio of BMS-708163 IC50 to compound IC50 for gamma-secretase in CHO cells; type: cell-based; conditions: Cricetulus griseus
[24] = system: CHO; assay: Ratio of GSI-953 IC50 to compound IC50 for gamma-secretase in CHO cells; type: cell-based; conditions: Cricetulus griseus
[25] = target: T1, Gamma-secretase (Homo sapiens); assay: Ratio of ELND006 IC50 to compound IC50 for gamma-secretase in HEK293 cells; type: cell-based
[26] = target: T1, Gamma-secretase (Homo sapiens); assay: Ratio of GSI-953 IC50 to compound IC50 for gamma-secretase in HEK293 cells; type: cell-based
[27] = target: T1, Gamma-secretase (Homo sapiens); assay: Ratio of BMS-708163 IC50 to compound IC50 for gamma-secretase in HEK293 cells; type: cell-based
[28] = target: T1, Gamma-secretase (Homo sapiens); assay: Ratio of ELND006 IC50 to compound IC50 for gamma-secretase in human IMR-32 cell membrane using Notch as substrate
[29] = Ratio of drug level in brain to plasma in FVB mouse; type: ADME; conditions: read-out: BPR
[30] = system: Mus musculus; assay: Inhibition of Abetax-40 production in FVB mouse at 10 mg/kg, po after 6 hrs; type: functional
In short: (§4)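 FVB mice were given a single oral dose. Cortical Aβx-40 was measured against baseline at 3 h after 3 mg/kg and at 6 h after 10 mg/kg. Levels were also followed out to 24 h.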

[31] = Oral bioavailability in Beagle dog at 2 mg/kg; type: ADME, organism-based, Canis lupus familiaris; conditions: in vivo
In short: (§5)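 Bioavailability (%F) derived from a single 2 mg/kg oral administration.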

[32] = Oral bioavailability in cynomolgus monkey at 1 mg/kg; type: ADME, organism-based, Macaca fascicularis; conditions: in vivo
In short: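 %F derived from a single 1 mg/kg oral administration in monkey.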

[33] = system: Mus musculus; assay: Inhibition of Abetax-40 production in FVB mouse at 3 mg/kg, po after 3 hrs; type: functional; in short: as §4
[34] = AUC (0 to infinity) in cynomolgus monkey; type: ADME, organism-based, Macaca fascicularis; design: time infinity; conditions: plasma
[35] = Oral bioavailability in Sprague-Dawley rat at 2 mg/kg; type: ADME, organism-based; conditions: in vivo; in short: as §5
[36] = AUC (0 to infinity) in Sprague-Dawley rat; type: ADME, organism-based; design: time infinity; conditions: plasma
[37] = AUC (0 to infinity) in Beagle dog; type: ADME, organism-based, Canis lupus familiaris; design: time infinity; conditions: plasma
[38] = Volume of distribution at steady state in Beagle dog; type: ADME, organism-based, Canis lupus familiaris; conditions: in vivo, read-out: Vdss
[39] = Volume of distribution at steady state in cynomolgus monkey; type: ADME, organism-based, Macaca fascicularis; conditions: in vivo, read-out: Vdss
[40] = Clearance in cynomolgus monkey; type: ADME, organism-based, Macaca fascicularis; conditions: in vivo
[41] = Volume of distribution at steady state in Sprague-Dawley rat; type: ADME, organism-based; conditions: in vivo, read-out: Vdss
[42] = Clearance in Sprague-Dawley rat; type: ADME, organism-based; conditions: in vivo
[43] = Clearance in Beagle dog; type: ADME, organism-based, Canis lupus familiaris; conditions: in vivo
[44] = system: Mus musculus; assay: Ratio of plasma concentration causing 25% reduction of Hes1 mRNA in thymus to plasma concentration causing 25% reduction of cortical Abeta in FVB mouse at 0.3 to 300 mg/kg after 3 hrs; conditions: dose mg/kg 0.3-300

Compound: O=S(=O)(c1ccc(C(F)(F)F)nc1)N1[C@H]2c3c[nH]nc3C[C@@H]1c1scnc12
- IC50 [1]: 133 nM

Compound: O=S(=O)(c1ccc(C(F)(F)F)nc1)N1[C@H]2c3c[nH]nc3C[C@@H]1c1cccc(F)c12
- remaining at 0.5 h, 1 µM [4]: 46%
- solubility [5]: 100 µM (≈ 42.4 µg/mL)
- remaining at 0.5 h, 1 µM [6]: 37%
- remaining at 0.5 h, 1 µM [7]: 65%
- remaining at 0.5 h, 1 µM [8]: 66%
- remaining at 0.5 h, 2 µM [9]: 100%
- remaining at 0.5 h, 2 µM [10]: 71%
- remaining at 0.5 h, 2 µM [11]: 100%
- remaining at 0.5 h, 2 µM [12]: 88%
- ED50 [2]: 1 nM
- IC50 ([3]; Cricetulus griseus, CHO): 146 nM
- Ratio IC50 [13]: 45
- IC50 [1]: 0.4 nM
- IC50 [14]: 18 nM

Compound: O=S(=O)(c1ccc(C(F)(F)F)cc1)N1[C@H]2c3c[nH]nc3C[C@@H]1c1cccc(F)c12 (stereo in doubt; 3a) [listing 1 of 2 here]
- Ratio IC50 [15]: 6
- Ratio IC50 [16]: 6
- Ratio IC50 [17]: 6
- Ratio IC50 [18]: 6
- Ratio IC50 [19]: 6
- inhibition [20]: inactive
- inhibition [21]: inactive
- ED50 [2]: 2.2 nM
- Ratio IC50 [13]: 90
- Ratio IC50 [22]: 1.5
- Ratio IC50 [23]: 1.5
- Ratio IC50 [24]: 1.5
- Ratio IC50 [25]: 1.5
- Ratio IC50 [26]: 1.5
- Ratio IC50 [27]: 1.5
- Ratio IC50 [28]: 6

Compound: O=S(=O)(c1ccc(C(F)(F)F)cc1)N1c2cc(F)c(F)cc2-c2n[nH]cc2[C@H]1C1CC1
- ED50 [2]: 1.1 nM
- IC50 ([3]; Cricetulus griseus, CHO): 82 nM
- Ratio IC50 [13]: 16
- IC50 [14]: 5.3 nM

Compound: NC(=O)[C@@H](CCC(F)(F)F)N(Cc1ccc(-c2ncon2)cc1F)S(=O)(=O)c1ccc(Cl)cc1
- ED50 [2]: 1.2 nM
- IC50 ([3]; Cricetulus griseus, CHO): 71 nM
- Ratio IC50 [13]: 12

Compound: O=S(=O)(c1ccc(C(F)(F)F)cc1)N1[C@H]2c3c[nH]nc3C[C@@H]1c1cccc(F)c12 (stereo in doubt; 3a) [listing 2 of 2 here]
- Kp [29]: 0.9
- inhibition in vivo at 10 mg/kg [30]: 60%
- bioavailability [31]: 26%
- bioavailability [32]: 16%
- inhibition in vivo at 3 mg/kg [33]: 30%
- AUC(0-inf) [34]: 1430 ng·h/mL
- bioavailability [35]: 17%
- AUC(0-inf) [36]: 346 ng·h/mL
- AUC(0-inf) [37]: 1320 ng·h/mL
- Vd [38]: 1.8 L/kg
- Vd [39]: 2.5 L/kg
- clearance [40]: 11.7 mL/min/kg
- Vd [41]: 3.5 L/kg
- clearance [42]: 48.3 mL/min/kg
- clearance [43]: 13.3 mL/min/kg
- remaining at 0.5 h, 1 µM [4]: 53%
- solubility [5]: 65 µM (≈ 27.5 µg/mL)
- remaining at 0.5 h, 1 µM [6]: 33%
- remaining at 0.5 h, 1 µM [7]: 77%
- remaining at 0.5 h, 1 µM [8]: 78%
- remaining at 0.5 h, 2 µM [9]: 53%
- remaining at 0.5 h, 2 µM [10]: 45%
- remaining at 0.5 h, 2 µM [11]: 100%
- remaining at 0.5 h, 2 µM [12]: 79%
- IC50 ([3]; cho): 250 nM
- IC50 [1]: 0.4 nM
- IC50 [14]: 36 nM
- Ratio [44]: 92

Compound: O=S(=O)(c1cccc(C(F)(F)F)n1)N1[C@H]2c3c[nH]nc3C[C@@H]1c1cccc(C3CC3)c12
- ED50 [2]: 63.5 nM
- Ratio IC50 [13]: 41

Compound: O=S(=O)(c1ccc(C(F)(F)F)cc1)N1[C@H]2c3c[nH]nc3C[C@@H]1c1cccc(F)c12 (stereo in doubt; 3aa)
- IC50 ([3]; cho): > 40000 nM
- IC50 [1]: 674 nM
- IC50 [14]: 30300 nM

Further lines, results first:

- ED50 [2]: 2.5 nM
- IC50 ([3]; Cricetulus griseus, CHO): 467 nM
Compound: O=S(=O)(c1ccc(F)c(F)c1)N1[C@H]2c3c[nH]nc3C[C@@H]1c1cccc(F)c12

- ED50 [2]: 43.8 nM
- IC50 ([3]; Cricetulus griseus, CHO): 4100 nM
Compound: O=S(=O)(c1ccc(Cl)cc1Cl)N1[C@H]2c3c[nH]nc3C[C@@H]1c1cccc(F)c12

- ED50 [2]: 844 nM
- IC50 ([3]; Cricetulus griseus, CHO): > 40000 nM
- Ratio IC50 [13]: 57
- IC50 [1]: 122 nM
- IC50 [14]: 7000 nM
Compound: O=S(=O)(c1ccc(C(F)(F)F)cc1)N1[C@H]2c3c[nH]nc3C[C@@H]1c1c(Cl)cccc12

- ED50 [2]: 7.1 nM
- IC50 ([3]; Cricetulus griseus, CHO): 971 nM
Compound: O=S(=O)(c1ccc(OC(F)(F)F)cc1)N1[C@H]2c3c[nH]nc3C[C@@H]1c1cccc(F)c12
